Results on two compounds are retold here after ChEMBL document CHEMBL4118097, “Selective Inhibitors of Dual Leucine Zipper Kinase (DLK, MAP3K12) with Activity in a Model of Alzheimer's Disease” (J Med Chem, 2017).

Test [1] has as its target Tyrosine-protein kinase Lck (Homo sapiens) (UniProt P06239). The experiment in a line: Inhibition of recombinant full length His-tagged human Lck expressed in baculovirus at 1 uM by FRET assay relative to control.
The target in test [2] is Tyrosine-protein kinase Blk (Homo sapiens) (UniProt P51451). Briefly: Inhibition of recombinant full length His-tagged human Blk cytoplasmic domain expressed in Baculovirus expression system at 1 uM by FRET assay relative to control.
Test [3] addresses T1, Mitogen-activated protein kinase kinase kinase 12 (Homo sapiens, UniProt Q12852).
T1 sequence (Q12852 whole entry): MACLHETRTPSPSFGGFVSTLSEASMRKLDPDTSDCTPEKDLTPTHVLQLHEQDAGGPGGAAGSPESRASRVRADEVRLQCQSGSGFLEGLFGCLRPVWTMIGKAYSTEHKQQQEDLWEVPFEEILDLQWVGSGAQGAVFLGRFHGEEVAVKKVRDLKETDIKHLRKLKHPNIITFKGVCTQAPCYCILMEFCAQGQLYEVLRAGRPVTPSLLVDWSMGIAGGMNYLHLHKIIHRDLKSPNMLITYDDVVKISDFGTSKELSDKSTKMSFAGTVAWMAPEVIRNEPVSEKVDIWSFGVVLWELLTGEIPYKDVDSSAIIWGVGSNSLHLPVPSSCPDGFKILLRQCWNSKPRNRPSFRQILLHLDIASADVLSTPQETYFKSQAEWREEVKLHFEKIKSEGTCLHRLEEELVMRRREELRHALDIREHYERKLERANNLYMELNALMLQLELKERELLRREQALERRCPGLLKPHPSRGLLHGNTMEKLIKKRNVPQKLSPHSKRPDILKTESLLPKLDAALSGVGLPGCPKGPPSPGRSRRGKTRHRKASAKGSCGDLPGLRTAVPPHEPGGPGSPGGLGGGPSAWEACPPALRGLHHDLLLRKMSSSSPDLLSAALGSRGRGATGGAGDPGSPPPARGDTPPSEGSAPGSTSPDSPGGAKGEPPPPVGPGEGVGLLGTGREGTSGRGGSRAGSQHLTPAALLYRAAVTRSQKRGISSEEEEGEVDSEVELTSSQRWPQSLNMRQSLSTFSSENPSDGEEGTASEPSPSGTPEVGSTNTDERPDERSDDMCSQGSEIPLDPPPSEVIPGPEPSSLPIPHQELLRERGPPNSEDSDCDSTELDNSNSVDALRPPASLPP
Briefly: Inhibition of doxycycline inducible human DLK transfected in HEK293 cells assessed as JNK phosphorylation after […] by Hoechst-33342 staining-based assay. In kind it is cell-based.

In test [4] the target is Tyrosine-protein kinase receptor UFO (Homo sapiens) (UniProt P30530). The experiment in a line: Inhibition of recombinant His-tagged human AXL (473 to end residues) cytoplasmic domain expressed in insect cells at 1 uM by FRET assay relative to control. In a few lines:
(§1)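 Single-point screen at 1 μM compound in a 220-kinase panel run by Life Technologies (SelectScreen). Z′-LYTE format: phosphorylation of a labeled peptide substrate read by FRET. Values are reported as percent inhibition.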

In test [5] the target is Tyrosine-protein kinase SYK (Homo sapiens) (UniProt P43405). Briefly: Inhibition of recombinant full length N-terminal GST-tagged human Syk cytoplasmic domain expressed in baculovirus expression system at 1 uM by FRET assay relative to control.
Test [6] deals with Dual specificity protein kinase CLK4 (Homo sapiens) (UniProt Q9HAZ1). The experiment in a line: Inhibition of full length recombinant GST-tagged human CLK4 expressed in baculovirus expression system at 1 uM by FRET assay relative to control.
The target in test [7] is MAP kinase-interacting serine/threonine-protein kinase 1 (Homo sapiens) (UniProt Q9BUB5). The experiment in a line: Inhibition of recombinant human N-terminal full length GST-tagged MKNK1 expressed in baculovirus at 1 uM by FRET assay relative to control.
The target in test [8] is STE20-like serine/threonine-protein kinase (Homo sapiens) (UniProt Q9H2G2). The experiment in a line: Inhibition of recombinant full length GST-tagged human SLK expressed in baculovirus expression system at 1 uM by FRET assay relative to control. In a few lines:
(§2)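 Single-concentration screen at 1 μM in Life Technologies SelectScreen, across a 220-kinase panel. Z′-LYTE format measures phosphorylation of a labeled peptide by FRET. Results are reported as percent inhibition.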

Test [9] addresses BDNF/NT-3 growth factors receptor (Homo sapiens) (UniProt Q16620). The experiment in a line: Inhibition of recombinant His-tagged human TrkB cytoplasmic domain expressed in baculovirus expression system at 1 uM by FRET assay relative to control. In short, it runs like this:
as §2

Test [10] deals with G protein-coupled receptor kinase 6 (Homo sapiens) (UniProt P43250). Briefly: Inhibition of recombinant full length GST-tagged human GRK6 expressed in baculovirus expression system at 1 uM by FRET relative to control. In short, it runs like this: as §2
Test [11] addresses 5'-AMP-activated protein kinase catalytic subunit alpha-1 (Homo sapiens) (UniProt Q13131). The experiment in a line: Inhibition of PRKAA1 (unknown origin) at 1 uM by FRET assay relative to control.
The target of test [12] is Serine/threonine-protein kinase Chk2 (Homo sapiens) (UniProt O96017). The experiment in a line: Inhibition of recombinant full length His-tagged human CHK2 expressed in baculovirus expression system at 1 uM by FRET assay relative to control.
The target of test [13] is Glycogen synthase kinase-3 beta (Homo sapiens) (UniProt P49841). The experiment in a line: Inhibition of recombinant full length His-tagged human GSK3beta expressed in baculovirus expression system at 1 uM by FRET relative to control.
Test [14] has as its target Histamine H1 receptor (Homo sapiens) (UniProt P35367). The experiment in a line: Binding affinity to recombinant human H1 receptor at 10 uM relative to control. In short, it runs like this:
(§3)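 Broad radioligand-binding and enzyme screening panel covering 42 targets (biogenic amine and neuropeptide receptors, ion channels, neurotransmitter transporters, acetylcholinesterase). Single test concentration of 10 μM. Results expressed as binding relative to control, with a hit defined as >50% of control.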

The target of test [15] is Sphingosine kinase 1 (Homo sapiens) (UniProt Q9NYA1). Briefly: Inhibition of recombinant full length GST-tagged human SPHK1 expressed in baculovirus expression system at 1 uM by FRET assay relative to control. In a few lines: as §2
For a further test, the species on record is Homo sapiens. The experiment in a line: Binding affinity to BZD receptor (unknown origin) at 10 uM relative to control. In short, it runs like this: as §3
Test [16] deals with Mitogen-activated protein kinase kinase kinase 2 (Homo sapiens) (UniProt Q9Y2U5). The experiment in a line: Inhibition of recombinant full length GST-tagged human MEKK2 expressed in baculovirus expression system at 1 uM by FRET assay relative to control. In a few lines: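 Part of a 220-kinase panel run at a single concentration of 1 μM. Z′-LYTE format: phosphorylation of a labelled peptide read by FRET. Values reported as percent inhibition.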

Test [17] addresses MAP kinase-interacting serine/threonine-protein kinase 2 (Homo sapiens) (UniProt Q9HBH9). The experiment in a line: Inhibition of recombinant human N-terminal full length GST-tagged MKNK2 expressed in baculovirus at 1 uM by FRET assay relative to control.
Test [18] deals with Fibroblast growth factor receptor 4 (Homo sapiens) (UniProt P22455). The experiment in a line: Inhibition of recombinant His-tagged human FGFR4 cytoplasmic domain expressed in baculovirus expression system at 1 uM by FRET assay relative to control. In short, it runs like this:
as §1

The inhibition is the change of the read-out against control, counted positive when it falls. As usually defined, the IC50 is the concentration that gives 50% inhibition.

Sequence of Mitogen-activated protein kinase kinase kinase 2 (Homo sapiens) (Q9Y2U5 whole entry): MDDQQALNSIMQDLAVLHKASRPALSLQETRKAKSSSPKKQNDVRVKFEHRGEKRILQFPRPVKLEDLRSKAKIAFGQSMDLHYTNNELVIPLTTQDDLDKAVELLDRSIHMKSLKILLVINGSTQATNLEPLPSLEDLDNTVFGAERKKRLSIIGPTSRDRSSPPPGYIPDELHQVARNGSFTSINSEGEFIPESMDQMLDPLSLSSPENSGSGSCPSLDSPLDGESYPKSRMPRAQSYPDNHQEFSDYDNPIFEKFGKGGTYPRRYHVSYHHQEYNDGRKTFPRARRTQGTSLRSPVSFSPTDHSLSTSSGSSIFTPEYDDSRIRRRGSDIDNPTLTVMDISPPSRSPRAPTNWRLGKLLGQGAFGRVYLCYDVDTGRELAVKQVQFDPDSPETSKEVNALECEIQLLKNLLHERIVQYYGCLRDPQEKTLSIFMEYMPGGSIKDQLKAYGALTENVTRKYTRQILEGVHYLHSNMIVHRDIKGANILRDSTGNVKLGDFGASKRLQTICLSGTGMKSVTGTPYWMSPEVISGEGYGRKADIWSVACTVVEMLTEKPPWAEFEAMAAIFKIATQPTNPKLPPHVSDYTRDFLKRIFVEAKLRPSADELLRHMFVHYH
Sequence of Sphingosine kinase 1 (Homo sapiens) (Q9NYA1 whole entry): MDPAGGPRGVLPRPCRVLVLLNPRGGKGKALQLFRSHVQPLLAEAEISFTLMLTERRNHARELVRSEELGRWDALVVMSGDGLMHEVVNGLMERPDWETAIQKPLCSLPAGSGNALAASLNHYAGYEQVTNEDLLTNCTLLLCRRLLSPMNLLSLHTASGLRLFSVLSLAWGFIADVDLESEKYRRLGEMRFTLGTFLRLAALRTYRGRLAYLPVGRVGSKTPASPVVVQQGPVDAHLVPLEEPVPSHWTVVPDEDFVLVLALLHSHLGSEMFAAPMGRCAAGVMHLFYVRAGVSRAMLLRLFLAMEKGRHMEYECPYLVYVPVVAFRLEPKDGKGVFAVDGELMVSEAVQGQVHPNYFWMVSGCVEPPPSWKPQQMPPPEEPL
Sequence of Fibroblast growth factor receptor 4 (Homo sapiens) (P22455 22-802 limits assumed): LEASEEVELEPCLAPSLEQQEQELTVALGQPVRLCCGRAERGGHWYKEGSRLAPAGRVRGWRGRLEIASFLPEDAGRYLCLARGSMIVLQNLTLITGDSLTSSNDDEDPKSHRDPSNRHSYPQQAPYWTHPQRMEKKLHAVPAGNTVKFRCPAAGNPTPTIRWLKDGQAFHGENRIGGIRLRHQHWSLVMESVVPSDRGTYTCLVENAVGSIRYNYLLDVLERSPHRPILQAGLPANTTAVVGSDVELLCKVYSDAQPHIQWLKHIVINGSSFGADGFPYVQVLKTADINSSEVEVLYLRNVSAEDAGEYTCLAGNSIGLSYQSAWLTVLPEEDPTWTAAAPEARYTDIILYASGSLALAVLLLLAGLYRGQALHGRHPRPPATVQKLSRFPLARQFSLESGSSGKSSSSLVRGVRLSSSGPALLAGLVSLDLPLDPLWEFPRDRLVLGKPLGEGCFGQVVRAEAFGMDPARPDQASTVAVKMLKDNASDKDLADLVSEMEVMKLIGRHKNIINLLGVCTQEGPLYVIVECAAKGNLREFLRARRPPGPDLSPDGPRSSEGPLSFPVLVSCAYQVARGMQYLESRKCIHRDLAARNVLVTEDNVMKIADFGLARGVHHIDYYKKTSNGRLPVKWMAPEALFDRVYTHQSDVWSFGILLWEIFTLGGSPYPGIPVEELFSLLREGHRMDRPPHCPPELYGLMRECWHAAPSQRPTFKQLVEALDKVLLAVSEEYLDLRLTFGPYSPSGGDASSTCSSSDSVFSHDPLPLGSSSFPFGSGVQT
Sequence of Serine/threonine-protein kinase Chk2 (Homo sapiens) (O96017 whole entry): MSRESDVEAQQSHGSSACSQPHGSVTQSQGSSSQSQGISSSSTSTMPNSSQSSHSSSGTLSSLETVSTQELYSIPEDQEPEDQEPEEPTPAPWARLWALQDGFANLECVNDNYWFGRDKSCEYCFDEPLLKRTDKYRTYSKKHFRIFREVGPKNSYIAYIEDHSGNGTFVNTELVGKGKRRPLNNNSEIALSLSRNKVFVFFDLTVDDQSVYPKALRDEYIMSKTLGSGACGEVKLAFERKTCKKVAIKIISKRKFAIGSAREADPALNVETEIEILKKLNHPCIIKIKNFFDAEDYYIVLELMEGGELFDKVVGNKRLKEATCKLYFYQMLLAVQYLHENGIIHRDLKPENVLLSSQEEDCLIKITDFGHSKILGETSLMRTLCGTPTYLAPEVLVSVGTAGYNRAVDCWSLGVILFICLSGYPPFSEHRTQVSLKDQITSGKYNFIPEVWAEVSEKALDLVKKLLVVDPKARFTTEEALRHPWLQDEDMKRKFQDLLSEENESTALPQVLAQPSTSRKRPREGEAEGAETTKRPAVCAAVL
Sequence of Histamine H1 receptor (Homo sapiens) (P35367 whole entry): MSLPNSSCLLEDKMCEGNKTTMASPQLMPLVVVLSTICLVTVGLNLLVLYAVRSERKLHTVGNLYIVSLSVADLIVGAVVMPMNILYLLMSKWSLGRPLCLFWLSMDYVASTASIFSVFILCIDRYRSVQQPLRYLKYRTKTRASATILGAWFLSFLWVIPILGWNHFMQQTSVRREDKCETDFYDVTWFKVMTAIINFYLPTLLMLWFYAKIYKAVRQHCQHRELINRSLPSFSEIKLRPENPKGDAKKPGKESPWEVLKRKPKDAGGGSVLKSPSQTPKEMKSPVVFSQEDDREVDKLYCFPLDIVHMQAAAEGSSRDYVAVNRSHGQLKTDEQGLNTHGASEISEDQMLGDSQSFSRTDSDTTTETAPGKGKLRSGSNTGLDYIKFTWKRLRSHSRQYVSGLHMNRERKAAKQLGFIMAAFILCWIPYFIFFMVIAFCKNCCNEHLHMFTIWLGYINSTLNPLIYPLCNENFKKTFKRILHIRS
Sequence of Tyrosine-protein kinase receptor UFO (Homo sapiens) (P30530 whole entry, the tested form may be a part): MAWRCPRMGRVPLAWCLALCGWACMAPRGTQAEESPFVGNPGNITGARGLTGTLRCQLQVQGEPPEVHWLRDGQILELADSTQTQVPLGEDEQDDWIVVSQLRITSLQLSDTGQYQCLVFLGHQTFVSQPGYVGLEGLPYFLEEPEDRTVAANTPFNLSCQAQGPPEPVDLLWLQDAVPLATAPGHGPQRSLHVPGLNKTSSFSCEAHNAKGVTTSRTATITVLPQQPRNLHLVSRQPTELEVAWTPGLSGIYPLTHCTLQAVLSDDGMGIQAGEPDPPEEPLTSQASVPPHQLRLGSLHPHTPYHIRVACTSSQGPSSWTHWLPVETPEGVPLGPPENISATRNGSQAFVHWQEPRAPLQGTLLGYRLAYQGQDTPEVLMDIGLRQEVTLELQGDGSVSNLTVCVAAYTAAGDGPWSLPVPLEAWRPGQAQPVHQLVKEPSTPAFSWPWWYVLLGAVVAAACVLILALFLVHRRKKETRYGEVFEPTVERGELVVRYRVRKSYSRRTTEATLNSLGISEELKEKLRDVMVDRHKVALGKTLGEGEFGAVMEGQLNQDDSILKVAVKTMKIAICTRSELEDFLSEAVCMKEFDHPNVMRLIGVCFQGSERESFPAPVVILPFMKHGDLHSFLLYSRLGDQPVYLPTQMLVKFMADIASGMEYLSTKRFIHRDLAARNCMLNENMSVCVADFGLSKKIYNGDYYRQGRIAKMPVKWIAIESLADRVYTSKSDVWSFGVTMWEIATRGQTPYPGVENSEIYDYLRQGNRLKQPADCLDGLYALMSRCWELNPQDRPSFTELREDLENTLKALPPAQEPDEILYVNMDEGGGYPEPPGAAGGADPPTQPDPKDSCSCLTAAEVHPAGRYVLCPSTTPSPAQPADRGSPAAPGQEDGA
Sequence of MAP kinase-interacting serine/threonine-protein kinase 2 (Homo sapiens) (Q9HBH9 whole entry, looked up, the tested form may be a part): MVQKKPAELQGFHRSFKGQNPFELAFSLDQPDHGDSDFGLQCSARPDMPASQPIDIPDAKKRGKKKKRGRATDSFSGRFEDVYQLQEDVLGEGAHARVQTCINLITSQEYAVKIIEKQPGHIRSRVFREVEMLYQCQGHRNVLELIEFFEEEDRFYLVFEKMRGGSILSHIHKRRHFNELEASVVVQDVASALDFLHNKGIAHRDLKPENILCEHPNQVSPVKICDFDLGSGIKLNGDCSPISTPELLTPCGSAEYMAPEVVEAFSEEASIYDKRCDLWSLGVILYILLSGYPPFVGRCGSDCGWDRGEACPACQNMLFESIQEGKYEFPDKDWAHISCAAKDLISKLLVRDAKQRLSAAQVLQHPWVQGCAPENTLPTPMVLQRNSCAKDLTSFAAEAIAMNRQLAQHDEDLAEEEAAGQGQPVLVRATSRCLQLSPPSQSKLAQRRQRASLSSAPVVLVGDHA
Sequence of 5'-AMP-activated protein kinase catalytic subunit alpha-1 (Homo sapiens) (Q13131 whole entry, looked up): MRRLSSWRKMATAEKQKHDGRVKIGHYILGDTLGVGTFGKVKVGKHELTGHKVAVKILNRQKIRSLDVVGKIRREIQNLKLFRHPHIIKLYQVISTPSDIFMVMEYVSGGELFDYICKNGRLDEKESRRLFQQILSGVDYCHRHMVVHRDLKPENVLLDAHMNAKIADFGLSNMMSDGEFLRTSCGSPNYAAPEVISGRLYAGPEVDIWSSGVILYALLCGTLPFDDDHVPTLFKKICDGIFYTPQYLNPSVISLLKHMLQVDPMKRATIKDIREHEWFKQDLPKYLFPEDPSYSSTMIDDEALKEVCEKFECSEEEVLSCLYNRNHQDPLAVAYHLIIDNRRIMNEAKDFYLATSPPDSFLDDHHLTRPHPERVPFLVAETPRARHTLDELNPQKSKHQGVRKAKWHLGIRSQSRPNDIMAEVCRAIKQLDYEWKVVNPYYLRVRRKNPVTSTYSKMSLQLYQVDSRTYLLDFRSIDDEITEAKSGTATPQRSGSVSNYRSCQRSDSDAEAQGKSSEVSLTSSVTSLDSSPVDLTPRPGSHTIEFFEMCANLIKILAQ

Take `CC(C)n1nc(-c2cnc(N)c(OC(F)(F)F)c2)cc1[C@H]1[C@@H]2CN(C3COC3)C[C@@H]21`: the inhibition in [1] turned out to be 7.5%; in test [2], 5.3%; in test [4], 40.7%; in test [5], 26.8%; in [6], 14.5%; in test [7], 1.1%. Moreover, the inhibition was found to be 4.9% in test [8]; 44.3% in [9]; 2.5% in [10]; 5% in test [11]; 12.8% in test [12]; 11.3% in test [13]. Further, the inhibition in test [15] was -0.2%; in test [16], 0.5%; in [17] it was 12.3%; in test [18], 1.2%. The 50% inhibitory concentration (IC50) in [3] was 195 nM. The Activity (in test [14]; in the test listed under Homo sapiens) was over 50% throughout.

With `Nc1ncc(-c2cc([C@H]3[C@@H]4CN(C5COC5)C[C@@H]43)n(CC3CC3)n2)cc1C(F)(F)F`, the inhibition in [1] is 36.1%; in test [2], 27.4%; in [4] it was 57.4%; in [5], 30.6%; in test [6], 16.4%; in test [7], -3.8%. The inhibition in test [8] was 4.8%; in test [9] it was 38.8%; in test [10] it was -4.2%; in [11], 3.3%; in test [12] it was 16.3%; in test [13], 1.3%. The inhibition in [15] was -3.3%; in test [16], 4%; in test [17], 0.9%; in test [18], 6.3%. Moreover, the IC50 in [3] amounted to 144 nM. The Activity (in [14]; in the test filed under Homo sapiens) was over 50% throughout.
